Ec RNAP inh = blocks E. coli RNA polymerase transcription; fluorescence transcription assay; inhibition, %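 (tested at 10 µM)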; P0A8V2; AID 559; 0.2% of 62,000 active; in the data active = inhibition above about 20%;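 also: 0% = enzyme without compound and 100% = no enzyme blank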
AP complement = orthogonal test for alternative complement pathway inhibitors | Human serum alternative complement pathway, LPS-coated ELISA, C3 deposition; tested in compound mixtures | inhibition, % at 5 µM | 0.08% of 62,000 active;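 active = inhibition above 30% in each of the two pooled mixtures holding the compound, so the lower value exceeds 30%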;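 also: 0% = serum in Mg-EGTA without compound and 100% = EDTA serum blank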
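Test system: human serum complement alternative pathway, C3 deposition onto LPS / Medium: Mg2+-EGTA GVB++ buffer containing human serum at 1:15 dilution / Probe or stimulus: Plate-bound LPS / Times: 1 h at 37 °C / Signal: ELISA with HRP anti-human C3 antibody, TMB substrate, absorbance 450 nm / Measure: percent inhibition / Repeats: two pool placements per compound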
BAP1 inh = human BAP1 deubiquitinase inhibition | Q92560 | recombinant BAP1, Ub-AMC hydrolysis fluorescence kinetic; stronger effect = lower value | calls only at 20 µM | 0.48% of 72,000 active | AID 436;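 active = activity remaining at or below 50% of control, provided the compound also passes the data quality filters; inactive = the rest, including low values that fail the filters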;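 also: 100% = DMSO wells rate and 0% = substrate alone blank rate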
Target sequence (Q92560 whole entry, looked up): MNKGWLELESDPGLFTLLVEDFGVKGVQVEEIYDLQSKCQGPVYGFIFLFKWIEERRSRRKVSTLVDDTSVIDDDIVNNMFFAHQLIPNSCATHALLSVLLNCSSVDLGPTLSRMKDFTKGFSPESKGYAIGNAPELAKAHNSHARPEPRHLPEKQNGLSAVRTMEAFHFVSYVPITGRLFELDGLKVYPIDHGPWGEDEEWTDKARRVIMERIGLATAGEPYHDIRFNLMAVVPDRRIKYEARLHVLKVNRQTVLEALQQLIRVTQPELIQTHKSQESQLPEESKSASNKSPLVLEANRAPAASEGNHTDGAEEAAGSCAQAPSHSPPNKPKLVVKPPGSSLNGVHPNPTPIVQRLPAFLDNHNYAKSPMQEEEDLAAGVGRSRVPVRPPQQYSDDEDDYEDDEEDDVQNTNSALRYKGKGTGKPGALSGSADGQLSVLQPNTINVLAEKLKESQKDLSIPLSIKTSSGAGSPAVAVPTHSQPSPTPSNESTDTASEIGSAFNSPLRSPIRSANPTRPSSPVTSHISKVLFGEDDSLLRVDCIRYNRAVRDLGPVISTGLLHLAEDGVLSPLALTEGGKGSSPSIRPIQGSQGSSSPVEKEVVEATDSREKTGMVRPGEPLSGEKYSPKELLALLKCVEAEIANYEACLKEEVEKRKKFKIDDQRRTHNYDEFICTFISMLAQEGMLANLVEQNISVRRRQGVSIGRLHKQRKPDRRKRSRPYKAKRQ
BAP1 inh confirm = BAP1 (human) enzyme inhibition, confirmed; shares compounds with BAP1 inh; % of control activity, % at 20 µM; 8% of 310 active; purified BAP1, Ub-ethyl ester hydrolysis, HPLC; stronger effect = lower value;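 active = percent of control activity at or below 60%; inconclusive = HPLC trace unusable from injection failure or solvent front hiding peaks; inactive = the rest, plus ubiquitin peak ratio over a set limit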
An asterisk follows results filed as active; i = inactive; u = inconclusive; x = no result shown; + = active, no number. An excerpt weighted towards active compounds, which were near 0.66% of everything screened.

SMILES	Ec RNAP inh	AP complement	BAP1 inh	BAP1 inh confirm
CC(=O)c1cc(F)c(N2CCCCC2)cc1C	x	x	i	x
CC(=O)C1=C(C)NC(SCC(=O)c2ccc(F)cc2)=C(C#N)C1c1ccco1 (stereo not given)	5	26	i	x
CCOC(=O)Cc1csc(NC(=O)c2ccc(Br)s2)n1	3	10	i	x
Cc1cc(C)c2[nH]c(=O)c(CN(Cc3ccc4c(c3)OCO4)Cc3nnnn3C3CCCC3)cc2c1	7	18	+	112
CC(C)OC(=O)c1c(NC(=O)CCn2nnc3ccccc32)sc2c1CCCC2	3	12	+	89
Cc1cc(OCC(=O)Nc2cccc([N+](=O)[O-])c2)cc(C)c1Cl	x	x	i	x
O=C(Oc1nsnc1N1CCOCC1)N1CCCCC1	x	x	i	x
O=C(Oc1nsnc1N1CCOCC1)N1CCOCC1	31*	11	i	x
CCOc1ccc(OCC)c(N=c2oc3c(C)ncc(CO)c3cc2C(N)=O)c1	2	84*	i	x
O=C1c2cccc3cccc(c23)C(=O)N1CCN1CCCCC1	x	x	i	x
COc1cc(C(=S)N2CCCCC2)ccc1OC(=O)c1ccc(C)cc1	x	x	i	x
CCCCc1ccc(NC(=O)CCOc2ccccc2)cc1	x	x	i	x
COc1ccccc1NC(=O)c1cc2n(n1)C(C(F)(F)F)CC(c1ccc3c(c1)OCO3)N2 (stereo not given)	-2	11	x	x
Cc1cc(NC(=O)c2cc(Cl)ccc2Cl)no1	7	-6	i	x
CCc1cc2cc3c(cc2nc1SCC(=O)Nc1cc(C)on1)OCO3	8	-2	+	93
CC1=CC(C)(C)Nc2cc(C)c(C)cc21	10	32	+	49*
COc1cccc(-c2nc(-c3ccc(NC(=O)c4cccnc4)cc3)no2)c1	4	23	i	x
CCOC(=O)C1=C(c2ccccc2)NC(=S)NC1c1ccccc1Br (stereo not given)	x	x	i	x
O=C(c1ccc(Cl)cc1)N1CCN(c2c(Cl)cccc2[N+](=O)[O-])CC1	x	x	i	x
O=C(Nc1nnc(N=Cc2ccc([N+](=O)[O-])s2)s1)c1cccc(Cl)c1	x	x	i	x
CC(C)c1cc(Nc2cccc(O)c2)cc(C(C)C)c1O	4	24	+	82
CCN(CC)S(=O)(=O)c1ccc2oc(C(=O)Nc3ccc(OC)cc3OC)c(C)c2c1	1	14	x	x
CC(C)c1cc(NC(=O)C(C)(C)C)cc(C(C)C)c1O	6	4	i	x
COc1ccccc1CN(Cc1cc2c(C)ccc(C)c2[nH]c1=O)Cc1nnnn1Cc1ccco1	5	2	+	94
COC(=O)C1=C(C)NC(=O)CC1c1cccc(Cl)c1Cl (stereo not given)	4	22	i	x
SMILES	Ec RNAP inh	AP complement	BAP1 inh	BAP1 inh confirm
Nc1nn(S(=O)(=O)c2cccc3nsnc23)cc1-c1ccc(Br)cc1	9	-7	+	u
CC=CCOC(=O)C1=C(C)NC(=O)NC1c1ccc(Cl)cc1 (stereo not given)	x	x	i	x
CCN(CC)CCCNC(=O)c1cc2c(=O)n(C)c3ccccc3c2n1C	4	4	i	x
NC(=O)CSc1nnc(-c2cc3ccccc3o2)n1Cc1ccccc1	2	9	i	x
CN(CC(=O)N1CCN(c2ccc(F)cc2)CC1)S(=O)(=O)c1ccc(F)cc1	4	9	+	137
CCOc1cc(C(=O)O)cc(Cl)c1OCC#N	4	18	+	104
COc1ccc(NC(=O)c2nc[nH]c2C(=O)Nc2ccccc2C)cc1	0	10	+	156
Cc1cc(S(=O)(=O)N2CCN(c3ccccc3C)CC2)ccc1F	8	9	+	126
Cc1cc(Cl)cc2c1NC(=O)[C@]21[C@@H]2C(=O)N(Cc3ccccc3)C(=O)[C@@H]2[C@@H]2CCCN21	33*	2	i	x
COc1ccc(OC)c(NC(=O)c2cc3n(n2)C(C(F)(F)F)CC(c2ccc4c(c2)OCO4)N3)c1 (stereo not given)	2	15	+	102
CCn1c(=NC(=O)CN2C(=O)CCC2=O)sc2c(OC)ccc(OC)c21	2	10	i	x
COc1cc2cc(C(c3nnnn3C3CCCC3)N3CCCCCC3)c(=O)[nH]c2cc1OC (stereo not given)	5	9	x	x
O=C(c1ccco1)[C@@H]1[C@@H]2C(=O)N(c3ccccc3)C(=O)[C@@H]2C2c3ccccc3C=CN21 (stereo not given in full)	-4	-20	+	u
Cc1ccc(C(=O)c2ccc(N3CCCCC3)c(F)c2)cc1C	x	x	i	x
COc1ccccc1OCC(=O)Nc1ccc(S(=O)(=O)NC(C)=O)cc1	7	1	i	x
CCOC(=O)c1nnn(-c2nonc2N)c1COc1cc(C)c(Cl)c(C)c1	2	12	+	106
CCCSC1=N/C(=C\C=C\c2ccco2)C(=O)S1	7	20	+	86
COc1ccc(-c2noc(-c3ccc(Cl)cc3)n2)cc1	3	20	+	77
COc1cc([N+](=O)[O-])ccc1NC(=O)c1ccc(S(=O)(=O)N2CC(C)CC(C)C2)cc1 (stereo not given)	x	x	i	x
CCCSc1nc2c(cnn2-c2ccc(F)cc2)c(=O)[nH]1	6	0	i	x
CCC(=O)NC(=Nc1nc(C)c2cc(C)cc(C)c2n1)NC(=O)CC	x	x	i	x
O=C(O)CCc1ccc(-c2ccccc2)n1CC(=O)O	2	-14	i	x
COc1ccc(C(=O)Nc2ccc3oc(-c4ccc(Br)cc4)nc3c2)cc1OC	x	x	i	x
CCOC(=O)C1=C(c2ccccc2)OC(N)=C(C#N)C1C(C)C (stereo not given)	40*	5	i	x
Cc1cccc(NC(=O)CCN2CCOCC2)c1	11	38*	i	x
SMILES	Ec RNAP inh	AP complement	BAP1 inh	BAP1 inh confirm
O=C(CSC1=NC(=O)C(c2ccccc2)C(=O)N1)Nc1ccccn1 (stereo not given)	x	x	i	x
O=C(COc1ccccc1)Nc1nnc(-c2ccccc2)o1	7	-1	i	x
CC1CCN(c2ncnc3sc4c(c23)CCCC4)CC1	x	x	i	x
Cc1csc(NC(=O)c2cc3c(s2)CCC3)n1	1	14	x	x
Cc1ccc2[nH]c(=O)c(CN(Cc3cccs3)Cc3nnnn3Cc3ccccc3)cc2c1	5	-4	+	67
COc1ccc(C(=O)Nc2nc3ccc4nc(SC)sc4c3s2)cc1	x	x	i	x
CCOC(=O)c1oc2ccc3c(c2c1C)C(=O)CC1(CCN(C(=O)OCC)CC1)O3	-3	-5	+	84
CC1(C)Cc2c(C#N)c(SCC(=O)c3ccccc3)nc(N3CCOCC3)c2CO1	-2	21	i	x
